Assay outcomes from PubChem BioAssay.
KCNK3 block = human KCNK3 channel inhibition, primary screen; O14649; CHO-KCNK3 thallium flux, FluxOR fluorescence; stronger effect = lower value; B-score at 10 µM; 0.84% of 340,000 active; AID 602410;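 active = B-score under library mean minus 4 SD, starting fluorescence ratio at most library mean plus 5 SD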;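 also: more negative B-score means stronger inhibition of thallium flux through KCNK3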
Target sequence (O14649 whole entry, looked up): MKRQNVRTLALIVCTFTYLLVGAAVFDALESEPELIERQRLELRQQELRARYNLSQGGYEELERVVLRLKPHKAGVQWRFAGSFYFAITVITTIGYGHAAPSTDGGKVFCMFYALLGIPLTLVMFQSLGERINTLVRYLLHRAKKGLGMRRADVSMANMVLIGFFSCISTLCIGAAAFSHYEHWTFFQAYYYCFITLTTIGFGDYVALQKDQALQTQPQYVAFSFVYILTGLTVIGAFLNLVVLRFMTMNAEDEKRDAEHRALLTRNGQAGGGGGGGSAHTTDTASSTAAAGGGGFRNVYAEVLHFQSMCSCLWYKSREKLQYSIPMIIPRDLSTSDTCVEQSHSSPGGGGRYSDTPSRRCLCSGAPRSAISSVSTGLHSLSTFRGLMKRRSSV
hERG rescue = hERG (human) protection from proarrhythmic block; activation (rescue from dofetilide block), less the hit threshold, % at 10 µM; CHO-hERG, FluxOR thallium flux, dofetilide IC70 present; Q12809; 0.51% of 310,000 active; AID 1511;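 active = activation above the mean of controls blocked by dofetilide plus 5 SD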;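 also: thallium influx through hERG after potassium depolarization seen as dye fluorescence rise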
KCNQ1 act = potentiators or activators of human KCNQ1 potassium channel | CHO-K1 KCNQ1, thallium flux FluxOR fluorescence; stronger effect = higher value | P51787 | B-score at 10 µM | 0.35% of 310,000 active;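 active = fluorescence ratio B-score, a plate-corrected score, at least three library SD, with initial intensity B-score within 5 SD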
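Assay system: CHO-K1 cells stably expressing KCNQ1; Medium: assay buffer with matched DMSO; Also added: K+/Tl+ depolarizing stimulus; Dosing: single dose; Timing: dye 90 min, compound 20 min, room temperature; Measured by: kinetic FluxOR thallium fluorescence, 10-s 1-Hz baseline, 110-s post-stimulus read; Read-out: peak-minus-minimum fluorescence over initial fluorescence, negative-control normalized, B-scored.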
KCNQ1 inh = blocks the human KCNQ1 potassium channel; P51787; CHO-K1 KCNQ1, FluxOR thallium flux fluorescence; stronger effect = higher value; B-score at 10 µM; 1.3% of 310,000 active; AID 2642;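 active = compounds whose thallium flux B-score, printed positive for inhibition, exceeds three library SD while starting fluorescence stays within three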;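 also: channel opened by potassium depolarization with thallium stimulus after 20 min compound exposure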
KCNK9 block = blocks the human KCNK9 two-pore domain potassium channel; AID 488922; HEK293 KCNK9, FluxOR thallium flux fluorescence; stronger effect = lower value; 1.2% of 310,000 active; B-score at 10 µM; Q9NPC2;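 active = ratio B-score over 3 SD below the library mean, with starting fluorescence within 5 SD of its mean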;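 also: negative B-score means less thallium flux so channel inhibition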
KCC2 mod = modulates chloride dependent transport by human KCC2. Q9H2X9. KCC2 cells, thallium flux FluoZin-2 fluorescence. B-score of Tl+ flux slope (higher = more flux/activation; lower = inhibition) at 10 µM. 2.2% of 190,000 active. AID 1456;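 active = thallium flux slope and its plate-corrected score both differing from the plate sample mean at a set confidence after two filtering rounds, in either direction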;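 also: slope of fluorescence scaled to starting intensity during 10 to 20 s after thallium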
KCNK9 inh conf = human KCNK9 inhibitor confirmation; shares compounds with KCNK9 block; HEK293 KCNK9 cells, FluxOR thallium flux fluorescence; inhibition, % at 10 µM; 43% of 4,900 active;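 active = thallium signal inhibited by more than 5 SD of the compound-free buffer control wells, on both duplicate plates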;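 also: 0% = assay buffer control wells without compound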
Kir21 sel = mouse Kir2.1 off-target activity of KCNK9 modulators; shares compounds with KCNK9 block; Kir2.1 cells, FluxOR thallium flux fluorescence; inhibition, % at 10 µM; 4% of 4,900 active; AID 492993;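 active = thallium signal drop more than 5 SD beyond the mean of the no-compound control wells, seen in both duplicate plates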;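 also: signal is fluorescence rise after thallium addition divided by baseline fluorescence; plate controls were assay buffer only for no effect and full block by chlorpromazine control for full effect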
HEK293 Tl ctr = second check of KCNK9 modulator effects in non-induced HEK293 cells. 40% of 4,900 active. inhibition, % at 10 µM. shares compounds with KCNK9 block. FluxOR thallium flux. AID 492997;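 active = thallium signal drop beyond 5 SD of the untreated control mean, on both duplicate plates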;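 also: plate controls were buffer only IC0 wells for no effect and SID17386958 at its maximal inhibitory level for full effect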
* marks the source's active call; other numbers are inactive results; i = inactive; · = no result given. In the library only some 4.1% were active in any assay of this set; here they are far more common.

SMILES	KCNK3 block	hERG rescue	KCNQ1 act	KCNQ1 inh	KCNK9 block	KCC2 mod	KCNK9 inh conf	Kir21 sel	HEK293 Tl ctr
Cc1ccc(Cl)c(OCCCN(C)Cc2ccccc2)c1	i	-15.3	i	i	i	-0.343	i	i	i
O=C(Nc1cscc1S(=O)(=O)c1ccccc1)c1ccccc1Cl	i	-2.8	i	i	-8.62*	-2.78	41.0%*	i	33.5%*
Cc1cc(C)n(-c2ccc(C(=O)N3CCN(c4ccccn4)CC3)cc2)n1	i	·	·	·	·	·	·	·	·
CN(c1ccccc1C(=O)Nc1cccc(Br)c1)S(=O)(=O)c1ccccc1	i	-9.8	i	i	i	·	·	·	·
COc1c(C)cc(C(=O)C2CCCN(C(=O)c3ccc4[nH]ccc4c3)C2)cc1C (stereo not drawn)	i	-22.1	i	i	i	-1.25	i	i	i
CC(C)C(OC(=O)C1=Cc2ccccc2OC1)C(=O)NC1CCCC1 (stereo not drawn)	i	-0.9	i	i	i	-2.93	·	·	·
Cc1cc(C)n(CCc2nc(-c3ccc(F)cc3)cs2)n1	i	-10.5	i	i	i	-3.27	·	·	·
CCOC(=O)c1c(NC(=O)COC(=O)c2ccccc2NC)sc(C(=O)N(C)C)c1C	i	-11.0	i	i	i	·	·	·	·
CCc1ccccc1NC(=O)CNC(=O)c1ccccc1OCc1c(C)noc1C	i	-8.8	i	i	i	·	·	·	·
COC(=O)c1cc(CN2CCN(c3ccccc3)CC2)ccc1O	i	-3.2	i	i	i	·	i	i	i
Cc1cc(C)c(C#N)c(SCC(=O)c2cc(C)n(CCc3ccccc3)c2C)n1	i	-9.6	i	i	-8.18*	-0.937	31.5%*	i	34.5%*
O=C(CNC(=O)c1ccco1)NNC(=O)c1cccc(Cl)c1	i	·	·	·	·	·	·	·	·
CSc1nnc(C)c(/C=C/Nc2ccc(F)cc2)n1	i	-3.1	i	i	i	-1.33	·	·	·
O=S(=O)(c1ccc(Cl)nc1)N1CCN(Cc2ccc3c(c2)OCO3)CC1	i	-8.2	i	i	i	·	·	·	·
CC(=O)Nc1ccccc1-c1nc2ccc(C(=O)N3CCN(c4cccc(C)c4)C(C)C3)cc2[nH]c1=O (stereo not drawn)	i	-7.5	i	i	i	·	·	·	·
N#Cc1c(N2CCN(C(=O)c3ccccc3)CC2)nc(-c2ccccc2)c2c1CCCC2	i	-6.6	i	i	i	·	i	i	i
Cn1c(N)c(C(=O)CSc2nnc(C3CC3)n2Cc2ccccc2)c(=O)[nH]c1=O	i	·	·	·	·	·	·	·	·
CC1Cc2nc(SCC(=O)NCC3CCCO3)n(-c3ccc(F)cc3)c(=O)c2S1 (stereo not drawn)	i	-3.8	i	i	i	·	·	·	·
Cc1cc(Br)ccc1NC(=O)CN(C)C(=O)C1CCN(C(=O)c2ccc(Cl)cc2)CC1	i	·	·	·	·	·	·	·	·
CN(Cc1ccccc1F)C(=O)c1ccc(Oc2ccccc2)cc1	i	-13.8	i	i	i	·	i	i	i
CCn1c(=O)n(CC)c2cc(N3CCCC3)c(NC(=O)c3ccccc3OC)cc21	i	-12.9	i	i	-8.97*	·	42.0%*	i	i
CN(C)CCn1c(=O)n(C2CCCCC2)c(=O)c2c3c(sc21)CCCCC3	i	-4.6	i	i	i	·	i	i	i
